Test results published in ChEMBL document CHEMBL2146441, “2,6-Disubstituted imidazo[2,1-b][1,3,4]thiadiazoles: search for anticancer agents” (2012).

Key:
Assay type in all cases: functional
HCT-15 [1] = assay: Cytotoxicity against human HCT15 cells assessed as cell growth at 10^-5 M after 48 hrs by SRB assay; details: HCT-15, 48 h, read-out: Activity
Procedure, shortened: (§1)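 NCI-60 five-dose screen. Cells were grown in RPMI 1640 with 5% FBS and seeded at 5000–40,000 cells/well according to doubling time. They were pre-incubated 24 h at 37 °C in 5% CO₂, and time-zero (Tz) plates were TCA-fixed at drug addition. Five 10-fold dilutions of DMSO stock were applied for 48 h. Read-out was SRB staining, 515 nm absorbance, with percent growth calculated versus Tz and untreated control.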

SK-MEL-28 [2] = assay: Cytotoxicity against human SK-MEL-28 cells assessed as cell growth at 10^-5 M after 48 hrs by SRB assay; details: SK-MEL-28, 48 h, read-out: Activity
786-0 [3] = assay: Growth inhibition of human 786-0 cells after 48 hrs by SRB assay; details: 786-0, 48 h
Procedure, shortened: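 Same 48 h NCI-60 five-dose SRB protocol. Adherent lines were fixed with cold TCA at 10% final; suspension lines such as CCRF-CEM were fixed with 16% final TCA. Stain was 0.4% SRB in 1% acetic acid for 10 min, solubilized in 10 mM Tris base and read at 515 nm. GI50 came from log concentration–growth curves, solving [(Ti−Tz)/(C−Tz)]×100 = 50.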

[4] = Cytotoxicity against human Hs 578T cells assessed as cell growth at 10^-5 M after 48 hrs by SRB assay; details: read-out: Activity; procedure, shortened: as §1
CCRF-CEM = assay: Cytotoxicity against human CCRF-CEM cells assessed as cell growth at 10^-4 M after 48 hrs by SRB assay; details: read-out: Activity
Procedure, shortened: (§2)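 NCI-60 screen: lines kept in RPMI 1640 with 5% FBS, seeded at 5000–40,000 cells/well by doubling time, preincubated 24 h at 37 °C in 5% CO2. Time-zero plates TCA-fixed at drug addition. DMSO stocks diluted in medium, 48 h exposure. Fixation in cold TCA (final 10% adherent, 16% suspension), 0.4% SRB stain, solubilised in 10 mM Tris base, A515. Percent growth computed against control and time-zero.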

HL-60 [5] = assay: Cytotoxicity against human HL60 cells assessed as cell growth at 10^-7 M after 48 hrs by SRB assay; details: HL-60, 48 h, read-out: Activity; procedure, shortened: as §1
SK-MEL-28 [6] = assay: Cytotoxicity against human SK-MEL-28 cells assessed as cell growth at 10^-7 M after 48 hrs by SRB assay; details: SK-MEL-28, 48 h, read-out: Activity
HL-60 [7] = assay: Cytotoxicity against human HL60 cells assessed as cell growth at 10^-4 M after 48 hrs by SRB assay; details: HL-60, 48 h, read-out: Activity; procedure, shortened: as §1
[8] = Cytotoxicity against human RPMI8266 cells assessed as cell growth at 10^-4 M after 48 hrs by SRB assay; details: RPMI8266, 48 h, read-out: Activity
NCI-H322M [9] = assay: Cytotoxicity against human NCI-H322M cells assessed as cell growth at 10^-4 M after 48 hrs by SRB assay; details: read-out: Activity
KM12 [10] = assay: Cytotoxicity against human KM12 cells assessed as cell growth at 10^-4 M after 48 hrs by SRB assay; details: KM12, 48 h, read-out: Activity
SNB-19 = assay: Cytotoxicity against human SNB19 cells assessed as cell growth at 10^-4 M after 48 hrs by SRB assay; details: SNB-19, 48 h, read-out: Activity
UACC-257 = assay: Cytotoxicity against human UACC257 cells assessed as cell growth at 10^-4 M after 48 hrs by SRB assay; details: UACC-257, 48 h, read-out: Activity
IGROV-1 = assay: Cytotoxicity against human IGROV1 cells assessed as cell growth at 10^-4 M after 48 hrs by SRB assay; details: IGROV-1, 48 h, read-out: Activity; procedure, shortened: as §1
786-0 [11] = assay: Cytotoxicity against human 786-0 cells assessed as cell growth at 10^-4 M after 48 hrs by SRB assay; details: 786-0, 48 h, read-out: Activity; procedure, shortened: as §2
BT-549 = assay: Cytotoxicity against human BT549 cells assessed as cell growth at 10^-4 M after 48 hrs by SRB assay; details: BT-549, 48 h, read-out: Activity; procedure, shortened: as §2
RXF 393 = assay: Cytotoxicity against human RXF393 cells assessed as cell growth at 10^-7 M after 48 hrs by SRB assay; details: RXF 393, 48 h, read-out: Activity
A549 = assay: Cytotoxicity against human A549 cells assessed as cell growth at 10^-8 M after 48 hrs by SRB assay; details: A549, 48 h, read-out: Activity; procedure, shortened: as §2
NCI-H322M [12] = assay: Cytotoxicity against human NCI-H322M cells assessed as cell growth at 10^-8 M after 48 hrs by SRB assay; details: read-out: Activity
HCT-15 [13] = assay: Cytotoxicity against human HCT15 cells assessed as cell growth at 10^-8 M after 48 hrs by SRB assay; details: HCT-15, 48 h, read-out: Activity; procedure, shortened: as §1
KM12 [14] = assay: Cytotoxicity against human KM12 cells assessed as cell growth at 10^-8 M after 48 hrs by SRB assay; details: KM12, 48 h, read-out: Activity
COLO = assay: Cytotoxicity against human COLO […] cells assessed as cell growth at 10^-6 M after 48 hrs by SRB assay; details: read-out: Activity; procedure, shortened: as §2
HCT-116 = assay: Cytotoxicity against human HCT116 cells assessed as cell growth at 10^-6 M after 48 hrs by SRB assay; details: HCT-116, 48 h, read-out: Activity; procedure, shortened: as §1
OVCAR-3 = assay: Cytotoxicity against human OVCAR3 cells assessed as cell growth at 10^-6 M after 48 hrs by SRB assay; details: OVCAR-3, 48 h, read-out: Activity
SK-OV-3 = assay: Cytotoxicity against human SKOV3 cells assessed as cell growth at 10^-6 M after 48 hrs by SRB assay; details: SK-OV-3, 48 h, read-out: Activity
786-0 [15] = assay: Cytotoxicity against human 786-0 cells assessed as cell growth at 10^-6 M after 48 hrs by SRB assay; details: 786-0, 48 h, read-out: Activity; procedure, shortened: as §2
HOP-62 [16] = assay: Growth inhibition of human HOP62 cells after 48 hrs by SRB assay; details: HOP-62, 48 h
Procedure, shortened: (§3)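 Adherent NCI-60 lines grown in RPMI 1640 with 5% FBS, seeded at 5000–40,000 cells/well, and preincubated 24 h at 37 °C, 5% CO2. Compound, stocked in DMSO, given either once at 10^-5 M or at five 10-fold dilutions for 48 h. Cells fixed with cold TCA (final 10%), stained with 0.4% SRB, and read at 515 nm. GI50 taken as 50% reduction in net protein increase versus time-zero and control plates.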

HCT-15 [17] = assay: Growth inhibition of human HCT15 cells after 48 hrs by SRB assay; details: HCT-15, 48 h; for CC50: read-out: LC50 (the source's name); procedure, shortened: as §3
EKVX = assay: Cytotoxicity against human EKVX cells assessed as cell growth at 10^-5 M after 48 hrs by SRB assay; details: read-out: Activity; procedure, shortened: as §2
HOP-62 [18] = assay: Cytotoxicity against human HOP62 cells assessed as cell growth at 10^-5 M after 48 hrs by SRB assay; details: HOP-62, 48 h, read-out: Activity; procedure, shortened: as §1

**Q.** With COc1ccc(-c2nn3cc(-c4ccc(O)cc4O)nc3s2)cc1 as the compound, how does the growth at 10 µM (HCT-15 [1]) read?
**A.** 32%

**Q.** And the growth at 10 µM (SK-MEL-28 [2])?
**A.** 3%

**Q.** What about the GI50 (786-0 [3]) of the same compound?
**A.** 1.72 µM

**Q.** What about the TGI (786-0 [3]) of the same compound?
**A.** 3.43 µM

**Q.** What about the growth at 10 µM [4] of the same compound?
**A.** -2%

**Q.** And the growth at 100 µM (CCRF-CEM)?
**A.** 8%

**Q.** What about the growth at 0.1 µM (HL-60 [5]) of the same compound?
**A.** 92%

**Q.** What about the growth at 0.1 µM (SK-MEL-28 [6]) of the same compound?
**A.** 92%

**Q.** And the growth at 100 µM (HL-60 [7])?
**A.** -25%

**Q.** What about the growth at 100 µM [8] of the same compound?
**A.** 3%

**Q.** What about the growth at 100 µM (NCI-H322M [9]) of the same compound?
**A.** 11%

**Q.** And the growth at 100 µM (KM12 [10])?
**A.** 2%

**Q.** What about the growth at 100 µM (SNB-19) of the same compound?
**A.** 1%

**Q.** And the growth at 100 µM (UACC-257)?
**A.** -5%

**Q.** And the growth at 100 µM (IGROV-1)?
**A.** -7%

**Q.** What about the growth at 100 µM (786-0 [11]) of the same compound?
**A.** -33%

**Q.** And the growth at 100 µM (BT-549)?
**A.** -15%

**Q.** And the growth at 0.1 µM (RXF 393)?
**A.** 104%

**Q.** And the growth at 0.01 µM (A549)?
**A.** 96%

**Q.** And the growth at 0.01 µM (NCI-H322M [12])?
**A.** 89%

**Q.** And the growth at 0.01 µM (HCT-15 [13])?
**A.** 96%

**Q.** What about the growth at 0.01 µM (KM12 [14]) of the same compound?
**A.** 98%

**Q.** What about the growth at 1 µM (COLO) of the same compound?
**A.** 100%

**Q.** And the growth at 1 µM (HCT-116)?
**A.** 86%

**Q.** And the growth at 1 µM (OVCAR-3)?
**A.** 89%

**Q.** And the growth at 1 µM (SK-OV-3)?
**A.** 85%

**Q.** And the growth at 1 µM (786-0 [15])?
**A.** 90%

**Q.** What about the GI50 (HOP-62 [16]) of the same compound?
**A.** 1880 nM

**Q.** What about the LC50 (concentration killing 50% of cells) (HOP-62 [16]) of the same compound?
**A.** > 100 µM

**Q.** And the TGI (HOP-62 [16])?
**A.** 5.17 µM

**Q.** And the GI50 (HCT-15 [17])?
**A.** 5.13 µM

**Q.** What about the TGI (HCT-15 [17]) of the same compound?
**A.** > 100 µM

**Q.** What about the CC50 (HCT-15 [17]) of the same compound?
**A.** > 100 µM

**Q.** And the growth at 10 µM (EKVX)?
**A.** 15%

**Q.** What about the growth at 10 µM (HOP-62 [18]) of the same compound?
**A.** -33%

**Q.** What does the source list for COc1ccc(-c2nn3cc(-c4cccc(N)c4)nc3s2)cc1?
**A.** growth at 10 µM (HCT-15 [1]): 36%; growth at 10 µM (SK-MEL-28 [2]): 28%; GI50 (786-0 [3]): 4.7 µM; LC50 (786-0 [3]): 42.9 µM; TGI (786-0 [3]): 15.9 µM; growth at 10 µM [4]: 6%; growth at 100 µM (CCRF-CEM): 6%; growth at 0.1 µM (HL-60 [5]): 95%; growth at 0.1 µM (SK-MEL-28 [6]): 95%; growth at 100 µM (HL-60 [7]): -14%; growth at 100 µM [8]: -8%; growth at 100 µM (NCI-H322M [9]): -3%; growth at 100 µM (KM12 [10]): -48%; growth at 100 µM (SNB-19): 7%; growth at 100 µM (UACC-257): 7%; growth at 100 µM (IGROV-1): -18%; growth at 100 µM (786-0 [11]): -93%; growth at 100 µM (BT-549): -25%; growth at 0.1 µM (RXF 393): 85%; growth at 0.01 µM (A549): 106%; growth at 0.01 µM (NCI-H322M [12]): 100%; growth at 0.01 µM (HCT-15 [13]): 98%; growth at 0.01 µM (KM12 [14]): 98%; growth at 1 µM (COLO): 94%; growth at 1 µM (HCT-116): 90%; growth at 1 µM (OVCAR-3): 86%; growth at 1 µM (SK-OV-3): 87%; growth at 1 µM (786-0 [15]): 104%; GI50 (HOP-62 [16]): 3120 nM; LC50 (concentration killing 50% of cells) (HOP-62 [16]): 87.6 µM; TGI (HOP-62 [16]): 16.6 µM; GI50 (HCT-15 [17]): 5.26 µM; TGI (HCT-15 [17]): > 100 µM; CC50 (HCT-15 [17]): > 100 µM; growth at 10 µM (EKVX): 2%; growth at 10 µM (HOP-62 [18]): 15%
